Source: ChEMBL document CHEMBL2034871, “First-in-class, dual-action, 3,5-disubstituted indole derivatives having human nitric oxide synthase (nNOS) and norepinephrine reuptake inhibitory (NERI) activity for the treatment of neuropathic pain” (J Med Chem, 2012)

Key:
[1] = biological target: Nitric oxide synthase, inducible (Homo sapiens, UniProt P35228); experiment: Inhibition of human iNOS expressed in baculovirus-infected insect sf9 cells assessed as conversion of [3H]-L-arginine to [3H]-L-citrulline preincubated for 15 mins with compound measured after 45 mins by scintillation counting
[2] = biological target: Sodium-dependent noradrenaline transporter (Homo sapiens, UniProt P23975); experiment: Displacement of [3H]nisoxetine from human NET expressed in CHO cells after 120 mins by scintillation counting; assay type: cell-based
Summary of the method: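 Membranes from hNET-transfected CHO cells (20 μg protein) incubated 120 min at 4 °C with 1 nM [3H]nisoxetine in 50 mM Tris-HCl pH 7.4, 120 mM NaCl, 5 mM KCl. Nonspecific binding defined with 1 μM desipramine. Filtered on PEI-soaked GF/B and counted.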

[3] = biological target: Nitric oxide synthase 1 (Homo sapiens, UniProt P29475); experiment: Inhibition of human nNOS expressed in baculovirus-infected insect sf9 cells assessed as conversion of [3H]-L-arginine to [3H]-L-citrulline preincubated for 15 mins with compound measured after 45 mins by scintillation counting
[4] = species on record: Homo sapiens; experiment: Selectivity ratio of IC50 for human eNOS to IC50 for human nNOS
Summary of the method: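 Recombinant human nNOS and eNOS made in baculovirus-infected Sf9 cells. Buffer: 40 mM HEPES pH 7.4 with 2.4 mM CaCl2, 1 mM MgCl2, 1 mg/mL BSA, 1 mM EDTA, 1 mM DTT, 1 μM FMN/FAD, 10 μM BH4, 1 mM NADPH and 1.2 μM CaM. Compound preincubated 15 min at RT. Started with 24 μM L-arginine plus [3H]arginine. [3H]citrulline separated on DOWEX and counted; background from L-NMMA control; duplicates.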

[5] = biological target: T1, Nitric oxide synthase 3 (Homo sapiens, UniProt P29474); experiment: Inhibition of human eNOS expressed in baculovirus-infected insect sf9 cells assessed as conversion of [3H]-L-arginine to [3H]-L-citrulline preincubated for 15 mins with compound measured after 45 mins by scintillation counting
T1 sequence (P29474 whole entry): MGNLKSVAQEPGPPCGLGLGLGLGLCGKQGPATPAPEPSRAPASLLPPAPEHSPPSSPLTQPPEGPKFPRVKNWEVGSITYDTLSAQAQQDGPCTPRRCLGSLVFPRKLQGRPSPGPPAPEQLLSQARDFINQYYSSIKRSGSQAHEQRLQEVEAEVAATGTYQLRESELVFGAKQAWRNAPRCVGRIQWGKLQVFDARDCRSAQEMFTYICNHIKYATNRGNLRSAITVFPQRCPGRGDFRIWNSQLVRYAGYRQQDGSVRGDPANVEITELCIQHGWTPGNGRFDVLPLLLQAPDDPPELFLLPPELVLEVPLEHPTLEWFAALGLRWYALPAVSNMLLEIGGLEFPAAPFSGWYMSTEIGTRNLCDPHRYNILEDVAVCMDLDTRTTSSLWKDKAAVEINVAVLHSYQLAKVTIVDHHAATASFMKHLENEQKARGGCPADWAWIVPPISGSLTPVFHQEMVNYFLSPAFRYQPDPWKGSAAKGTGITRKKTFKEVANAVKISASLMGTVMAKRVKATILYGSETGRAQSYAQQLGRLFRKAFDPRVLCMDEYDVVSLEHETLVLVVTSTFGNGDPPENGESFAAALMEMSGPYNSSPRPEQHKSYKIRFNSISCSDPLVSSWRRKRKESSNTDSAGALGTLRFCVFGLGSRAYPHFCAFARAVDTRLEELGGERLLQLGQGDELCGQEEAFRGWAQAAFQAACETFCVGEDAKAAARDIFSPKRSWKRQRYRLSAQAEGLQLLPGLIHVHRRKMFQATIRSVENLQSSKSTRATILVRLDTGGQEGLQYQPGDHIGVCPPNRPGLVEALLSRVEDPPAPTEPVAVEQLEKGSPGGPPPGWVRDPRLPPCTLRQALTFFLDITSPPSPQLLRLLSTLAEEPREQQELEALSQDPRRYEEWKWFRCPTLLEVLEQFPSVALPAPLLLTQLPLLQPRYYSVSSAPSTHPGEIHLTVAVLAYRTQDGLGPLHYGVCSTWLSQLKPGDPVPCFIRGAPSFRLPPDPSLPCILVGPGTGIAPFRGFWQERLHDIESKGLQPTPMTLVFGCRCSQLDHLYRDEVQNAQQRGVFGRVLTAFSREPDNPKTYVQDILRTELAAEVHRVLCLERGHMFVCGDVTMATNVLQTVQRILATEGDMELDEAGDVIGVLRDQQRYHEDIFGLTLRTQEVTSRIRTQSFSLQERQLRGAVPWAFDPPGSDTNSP

[6] = biological target: Cytochrome P450 3A4 (Homo sapiens, UniProt P08684); experiment: Inhibition of CYP3A4; assay type: ADME
[7] = biological target: Cytochrome P450 2D6 (Homo sapiens, UniProt P10635); experiment: Inhibition of CYP2D6; assay type: ADME
[8] = biological target: Cytochrome P450 2C19 (Homo sapiens, UniProt P33261); experiment: Inhibition of CYP2C19; assay type: ADME
[9] = biological target: Cytochrome P450 2C9 (Homo sapiens, UniProt P11712); experiment: Inhibition of CYP2C9; assay type: ADME; details: read-out: IC50
[10] = biological target: T2, Cytochrome P450 1A2 (Homo sapiens, UniProt P05177); experiment: Inhibition of CYP1A2; assay type: ADME; details: read-out: IC50
T2 sequence (P05177 whole entry): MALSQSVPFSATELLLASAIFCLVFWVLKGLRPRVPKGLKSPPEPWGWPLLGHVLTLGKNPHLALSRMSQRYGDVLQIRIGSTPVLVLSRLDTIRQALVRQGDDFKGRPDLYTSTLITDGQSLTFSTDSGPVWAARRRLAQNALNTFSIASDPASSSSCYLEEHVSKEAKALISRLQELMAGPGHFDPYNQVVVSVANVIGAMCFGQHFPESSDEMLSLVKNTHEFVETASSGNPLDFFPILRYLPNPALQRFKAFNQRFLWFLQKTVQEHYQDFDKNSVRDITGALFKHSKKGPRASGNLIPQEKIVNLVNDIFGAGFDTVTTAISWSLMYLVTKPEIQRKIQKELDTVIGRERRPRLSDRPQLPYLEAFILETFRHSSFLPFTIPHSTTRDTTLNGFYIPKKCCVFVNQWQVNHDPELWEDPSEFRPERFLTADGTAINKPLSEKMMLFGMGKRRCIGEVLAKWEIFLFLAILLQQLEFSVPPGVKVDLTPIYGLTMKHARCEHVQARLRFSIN

Chain of Sodium-dependent noradrenaline transporter (P23975 whole entry): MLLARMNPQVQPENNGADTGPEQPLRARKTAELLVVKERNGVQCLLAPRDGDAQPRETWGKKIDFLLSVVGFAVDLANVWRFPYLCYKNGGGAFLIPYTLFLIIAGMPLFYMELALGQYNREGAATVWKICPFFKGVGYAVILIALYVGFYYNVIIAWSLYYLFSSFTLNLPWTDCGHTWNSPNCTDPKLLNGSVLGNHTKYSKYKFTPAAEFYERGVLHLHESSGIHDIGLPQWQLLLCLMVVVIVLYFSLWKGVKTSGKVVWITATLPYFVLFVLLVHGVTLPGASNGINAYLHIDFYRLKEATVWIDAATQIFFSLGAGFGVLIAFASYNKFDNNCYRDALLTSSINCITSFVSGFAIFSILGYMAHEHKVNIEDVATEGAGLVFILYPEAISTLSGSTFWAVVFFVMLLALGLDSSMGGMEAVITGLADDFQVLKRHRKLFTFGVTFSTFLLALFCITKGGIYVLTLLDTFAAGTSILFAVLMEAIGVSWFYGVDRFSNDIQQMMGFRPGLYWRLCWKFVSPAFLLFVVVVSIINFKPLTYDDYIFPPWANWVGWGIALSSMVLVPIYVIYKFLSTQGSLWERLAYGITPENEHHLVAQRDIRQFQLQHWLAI
Chain of Nitric oxide synthase 1 (P29475 whole entry): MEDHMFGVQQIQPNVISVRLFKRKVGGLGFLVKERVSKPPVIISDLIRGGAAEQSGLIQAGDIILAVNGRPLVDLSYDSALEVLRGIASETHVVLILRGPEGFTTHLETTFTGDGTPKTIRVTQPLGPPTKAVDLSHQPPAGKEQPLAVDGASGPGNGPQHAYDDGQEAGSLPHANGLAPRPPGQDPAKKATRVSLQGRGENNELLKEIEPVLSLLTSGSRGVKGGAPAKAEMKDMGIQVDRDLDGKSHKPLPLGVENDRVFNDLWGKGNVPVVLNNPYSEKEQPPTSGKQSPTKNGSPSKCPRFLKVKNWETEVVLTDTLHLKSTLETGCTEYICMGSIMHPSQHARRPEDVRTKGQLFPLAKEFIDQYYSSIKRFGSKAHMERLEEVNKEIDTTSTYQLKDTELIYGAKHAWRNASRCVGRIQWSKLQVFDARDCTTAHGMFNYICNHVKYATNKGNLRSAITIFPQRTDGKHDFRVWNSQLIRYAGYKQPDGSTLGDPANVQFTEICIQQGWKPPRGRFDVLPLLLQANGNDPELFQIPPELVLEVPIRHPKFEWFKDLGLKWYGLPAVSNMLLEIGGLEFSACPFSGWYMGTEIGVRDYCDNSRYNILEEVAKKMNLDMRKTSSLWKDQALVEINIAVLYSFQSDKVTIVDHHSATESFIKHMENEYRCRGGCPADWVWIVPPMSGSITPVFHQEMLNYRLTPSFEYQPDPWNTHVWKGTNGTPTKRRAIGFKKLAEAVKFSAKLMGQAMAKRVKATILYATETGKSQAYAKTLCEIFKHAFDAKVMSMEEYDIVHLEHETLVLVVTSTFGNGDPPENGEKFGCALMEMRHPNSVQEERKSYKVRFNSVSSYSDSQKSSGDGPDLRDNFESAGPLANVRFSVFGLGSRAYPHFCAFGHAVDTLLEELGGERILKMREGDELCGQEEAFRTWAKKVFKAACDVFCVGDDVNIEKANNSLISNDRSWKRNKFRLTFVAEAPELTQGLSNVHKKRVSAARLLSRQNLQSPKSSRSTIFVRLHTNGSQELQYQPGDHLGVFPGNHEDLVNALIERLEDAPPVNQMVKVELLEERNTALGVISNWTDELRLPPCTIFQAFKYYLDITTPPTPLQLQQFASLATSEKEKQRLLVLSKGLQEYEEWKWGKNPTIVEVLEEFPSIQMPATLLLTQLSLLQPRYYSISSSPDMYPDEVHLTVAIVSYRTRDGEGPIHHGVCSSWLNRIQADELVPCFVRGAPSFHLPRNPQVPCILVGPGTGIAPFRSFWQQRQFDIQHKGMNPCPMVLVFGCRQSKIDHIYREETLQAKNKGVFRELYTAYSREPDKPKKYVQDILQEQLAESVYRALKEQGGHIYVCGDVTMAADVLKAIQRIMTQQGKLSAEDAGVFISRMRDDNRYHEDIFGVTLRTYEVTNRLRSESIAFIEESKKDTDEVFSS
Chain of Nitric oxide synthase, inducible (P35228 whole entry): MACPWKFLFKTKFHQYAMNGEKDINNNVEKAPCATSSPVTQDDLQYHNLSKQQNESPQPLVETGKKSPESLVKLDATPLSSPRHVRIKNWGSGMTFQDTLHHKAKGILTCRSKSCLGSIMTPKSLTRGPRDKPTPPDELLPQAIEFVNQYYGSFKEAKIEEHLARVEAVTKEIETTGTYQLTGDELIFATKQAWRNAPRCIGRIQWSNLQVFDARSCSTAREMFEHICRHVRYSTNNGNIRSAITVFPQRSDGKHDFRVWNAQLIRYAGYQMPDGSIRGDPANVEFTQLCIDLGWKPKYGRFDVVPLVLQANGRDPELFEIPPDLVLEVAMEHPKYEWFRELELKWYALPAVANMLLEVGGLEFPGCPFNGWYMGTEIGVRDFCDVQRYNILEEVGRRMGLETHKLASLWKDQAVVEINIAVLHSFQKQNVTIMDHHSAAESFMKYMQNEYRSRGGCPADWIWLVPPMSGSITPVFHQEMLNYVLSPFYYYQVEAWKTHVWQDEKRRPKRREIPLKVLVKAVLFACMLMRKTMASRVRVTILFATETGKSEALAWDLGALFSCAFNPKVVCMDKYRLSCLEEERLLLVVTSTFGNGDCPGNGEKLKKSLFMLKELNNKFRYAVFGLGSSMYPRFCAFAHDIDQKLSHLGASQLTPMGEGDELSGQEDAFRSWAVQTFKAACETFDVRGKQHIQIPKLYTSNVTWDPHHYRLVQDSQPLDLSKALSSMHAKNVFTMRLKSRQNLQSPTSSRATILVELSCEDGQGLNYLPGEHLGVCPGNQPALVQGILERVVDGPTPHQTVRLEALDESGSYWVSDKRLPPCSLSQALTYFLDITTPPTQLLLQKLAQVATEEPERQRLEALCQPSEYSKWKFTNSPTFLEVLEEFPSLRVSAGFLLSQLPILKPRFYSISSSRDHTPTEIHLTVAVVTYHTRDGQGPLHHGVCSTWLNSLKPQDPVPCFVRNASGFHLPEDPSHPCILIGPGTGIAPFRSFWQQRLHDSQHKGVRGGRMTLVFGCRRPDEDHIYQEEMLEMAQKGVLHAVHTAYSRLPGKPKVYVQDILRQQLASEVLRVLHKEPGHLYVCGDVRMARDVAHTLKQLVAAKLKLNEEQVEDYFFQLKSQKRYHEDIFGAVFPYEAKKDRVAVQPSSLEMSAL
Chain of Cytochrome P450 2C9 (P11712 whole entry): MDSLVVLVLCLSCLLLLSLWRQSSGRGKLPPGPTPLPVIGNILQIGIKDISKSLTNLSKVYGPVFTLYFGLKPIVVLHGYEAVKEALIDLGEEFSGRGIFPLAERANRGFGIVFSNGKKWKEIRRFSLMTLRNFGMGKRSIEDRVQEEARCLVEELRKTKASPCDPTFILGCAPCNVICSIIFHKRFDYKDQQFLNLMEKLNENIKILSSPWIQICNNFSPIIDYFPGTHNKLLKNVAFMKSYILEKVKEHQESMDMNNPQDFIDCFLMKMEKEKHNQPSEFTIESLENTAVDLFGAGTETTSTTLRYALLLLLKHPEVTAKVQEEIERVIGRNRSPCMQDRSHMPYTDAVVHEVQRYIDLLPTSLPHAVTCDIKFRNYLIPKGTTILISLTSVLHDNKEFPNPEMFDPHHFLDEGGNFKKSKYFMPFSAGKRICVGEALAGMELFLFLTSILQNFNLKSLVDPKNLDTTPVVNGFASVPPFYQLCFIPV
Chain of Cytochrome P450 3A4 (P08684 whole entry): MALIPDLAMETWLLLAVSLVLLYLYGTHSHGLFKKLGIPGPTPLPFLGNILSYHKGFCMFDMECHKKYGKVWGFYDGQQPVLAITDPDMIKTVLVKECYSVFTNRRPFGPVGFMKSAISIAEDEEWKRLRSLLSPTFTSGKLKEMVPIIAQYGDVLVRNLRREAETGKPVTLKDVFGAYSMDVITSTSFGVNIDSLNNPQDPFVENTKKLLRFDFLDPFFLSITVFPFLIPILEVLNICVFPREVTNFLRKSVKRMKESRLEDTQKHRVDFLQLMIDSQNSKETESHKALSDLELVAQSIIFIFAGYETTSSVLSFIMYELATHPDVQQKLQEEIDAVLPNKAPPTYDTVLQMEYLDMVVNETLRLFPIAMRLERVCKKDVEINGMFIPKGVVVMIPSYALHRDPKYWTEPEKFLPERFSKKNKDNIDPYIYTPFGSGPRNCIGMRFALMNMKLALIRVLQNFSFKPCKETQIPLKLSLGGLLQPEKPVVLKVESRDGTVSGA
Chain of Cytochrome P450 2C19 (P33261 whole entry): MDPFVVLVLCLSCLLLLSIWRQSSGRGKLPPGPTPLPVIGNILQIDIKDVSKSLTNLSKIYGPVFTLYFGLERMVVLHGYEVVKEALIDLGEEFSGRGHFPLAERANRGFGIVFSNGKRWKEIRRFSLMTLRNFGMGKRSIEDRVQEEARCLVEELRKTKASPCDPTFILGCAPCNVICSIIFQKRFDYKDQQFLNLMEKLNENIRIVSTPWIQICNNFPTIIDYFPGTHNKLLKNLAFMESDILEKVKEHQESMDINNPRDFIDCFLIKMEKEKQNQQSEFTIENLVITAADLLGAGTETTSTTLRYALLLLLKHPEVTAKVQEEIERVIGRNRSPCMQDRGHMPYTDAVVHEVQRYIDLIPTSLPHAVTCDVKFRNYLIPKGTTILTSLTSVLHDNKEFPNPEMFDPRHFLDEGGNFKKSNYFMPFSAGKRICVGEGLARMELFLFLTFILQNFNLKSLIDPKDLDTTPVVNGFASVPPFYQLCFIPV

Structure (SMILES) | IC50 [1] | IC50 [2] | Ratio IC50 [4] | other results
CCN[C@H]1CCC[C@@H](c2c[nH]c3ccc(NC(=N)c4cccs4)cc23)C1 (racemic) | 19.2 µM | 1.7 µM | – | –
CN(C)C1CC=C(c2c[nH]c3ccc(NC(=N)c4cccs4)cc23)CC1 (single isomer, unassigned; (-)) | – | – | – | IC50 [3]: 0.86 µM
CN(C)C1CC=C(c2c[nH]c3ccc(/N=C(\N)c4cccs4)cc23)CC1 (single isomer, unassigned; (-)) | – | – | 54 | –
CN(C)C1CC=C(c2c[nH]c3ccc(/N=C(\N)c4cccs4)cc23)CC1 (single isomer, unassigned; (+)) | – | – | 114 | –
CCN[C@H]1CCC[C@H](c2c[nH]c3ccc(NC(=N)c4cccs4)cc23)C1 (racemic) | 54.2 µM | 0.76 µM | – | –
CCN[C@H]1CC[C@H](c2c[nH]c3ccc(NC(=N)c4cccs4)cc32)CC1 | 155 µM | – | – | –
CN(C)C1CC=C(c2c[nH]c3ccc(NC(=N)c4cccs4)cc23)CC1 (single isomer, unassigned; (+)) | – | – | – | IC50 [3]: 0.84 µM
CCNC1CC=C(c2c[nH]c3ccc(NC(=N)c4cccs4)cc23)CC1 (racemic) | – | – | 28 | –
CN(C)[C@H]1CC[C@H](c2c[nH]c3ccc(NC(=N)c4cccs4)cc32)CC1 | 149 µM | 2.2 µM | 63 | IC50 [3]: 4.52 µM; IC50 [5]: 284 µM
CN[C@H]1CCC[C@@H](c2c[nH]c3ccc(NC(=N)c4cccs4)cc23)C1 (racemic) | 54.1 µM | 2.4 µM | – | IC50 [5]: 77.6 µM
CN(C)C1CC=C(c2c[nH]c3ccc(/N=C(\N)c4cccs4)cc23)CC1 (racemic) | – | – | 17 | –
CNC1CCCC(c2c[nH]c3ccc(NC(=N)c4cccs4)cc23)C1 (single isomer, unassigned; (-)) | 70 µM | – | – | –
CN(C)C1CC=C(c2c[nH]c3ccc(NC(=N)c4cccs4)cc23)CC1 (racemic) | 24 µM | – | – | –
CN(C)[C@H]1CC[C@@H](c2c[nH]c3ccc(NC(=N)c4cccs4)cc32)CC1 | 26.5 µM | 0.16 µM | 51 | IC50 [3]: 0.35 µM; IC50 [5]: 17.5 µM
CN[C@H]1CC[C@@H](c2c[nH]c3ccc(NC(=N)c4cccs4)cc32)CC1 | […] | – | – | IC50 [6]: 57.3 µM
CN[C@H]1CCC[C@H](c2c[nH]c3ccc(NC(=N)c4cccs4)cc23)C1 (racemic) | 14.5 µM | 0.88 µM | – | IC50 [5]: 7.76 µM
CCN[C@H]1CC[C@@H](c2c[nH]c3ccc(NC(=N)c4cccs4)cc32)CC1 | 493 µM | – | – | IC50 [7]: 0.927 µM; IC50 [8]: 23.4 µM; IC50 [9]: 21.5 µM; IC50 [10]: > 100 µM
CNC1CC=C(c2c[nH]c3ccc(/N=C(\N)c4cccs4)cc23)CC1 (racemic) | – | – | 19 | –
